Screening results (PubChem BioAssay)
TAAR1 ag: agonists of human TAAR1; activation, % at 3 µM; 360,000 compounds, 0.99% hits; CHO RD-HGA16 TAAR1, Fluo-8 calcium fluorescence; vehicle wells 0%, saturating PEA agonist 100%; Q96RJ0; AID 624467;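 active = activation above the mean activation of all test compounds in the run plus 3 SD, cut at about 38% in these data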
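Benchmarks: low control DMSO, high control PEA (EC100); System: CHO RD-HGA16 cells carrying human TAAR1 plus Gα16; Detection: Fluo-8 fluorescence, 5 s baseline then 140 s kinetic read; Schedule: 17-24 h plating, Fluo-8 75 min 37 °C, 30 min RT; Read-out basis: % activation from peak over basal fluorescence ratio, DMSO-to-PEA scaled.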
TAAR1 antagonist: antagonists of human TAAR1; 360,000 compounds, 1.5% hits; inhibition, % at 3 µM; Q96RJ0; CHO RD-HGA16 TAAR1, Fluo-8 calcium fluorescence, antagonist; AID 624466;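 active = inhibition above a per-plate cutoff, the mean inhibition of test compounds on that plate plus 3 SD, cut at about 49% in these data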
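Test system – hTAAR1-expressing CHO RD-HGA16 cells, Gα16-coupled · Reagent – β-PEA at EC80 concentration, post-compound challenge · Compound dosing – 3 µM, single point · Timing – 140 s kinetic read after compound, 140 s after agonist · Detection – Fluo-8 intracellular calcium dye fluorescence, real-time kinetic reads · Control set – DMSO and EC80 PEA controls · Repeats – n of 1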
ANO1 activ: activates or potentiates the mouse TMEM16A chloride channel; Q8BHY3; HEK293 TMEM16A/YFP-H148Q/I152L, iodide quench fluorescence; active compounds read low; B-score at 10 µM; 340,000 compounds, 0.3% hits;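 active = fluorescence-ratio B-score plate-corrected deviation score at least 3 library SD below zero, with starting fluorescence score within 5 deviations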;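 note: channel opened by trigger with iodide after compound preincubation; score built on the fluorescence ratio of max minus min over baseline; more negative score means more quench and so TMEM16A activation or potentiation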
CRFR2-BP antag: blocks CRF-induced signaling of the CRF-BP/CRF-R2 complex | HEK293 CRF-R2/CRF-BP, CRF-induced calcium fluorescence | inhibition, % at 11.8 µM | 350,000 compounds, 0.59% hits | AID 588475;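 active = inhibition of the ligand-induced calcium signal above about 50% at the single tested concentration, limit read from the data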
TMEM16A inh: mouse TMEM16A channel inhibition, primary screen | 310,000 compounds, 1.2% hits | normalized B-score (activity score, 25-100; higher = stronger inhibition) at 10 µM | Q8BHY3 | HEK293 TMEM16A/YFP iodide influx fluorescence, ionomycin;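 active = ratio plate-corrected score three or more library SD toward inhibition, starting fluorescence score within five deviations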;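 note: score derived from kinetic fluorescence span divided by baseline fluorescence per well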
CRFBP-R2 agonist: agonists of human CRF-binding protein/CRF-R2 receptor complex. HEK293 CRF-R2/CRF-BP, calcium dye fluorescence (FLIPR); percent of saturating CRF peptide response. activation, % at 13.2 µM. 350,000 compounds, 0.46% hits;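 active = activation of at least 50%, plus an integration ratio under a set limit after plate pattern correction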
TMEM16A reconf: re-confirmation of mouse TMEM16A chloride channel inhibitors; shares compounds with TMEM16A inh; HEK293 TMEM16A/YFP-H148Q, iodide quench fluorescence; ionomycin added to raise cell calcium; inhibition, % at 10 µM; 2,300 compounds, 39% hits; AID 652189;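 active = mean duplicate percent inhibition, scaled so buffer wells are 0 and the reference blocker 100, over three buffer SD above buffer mean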
HEK293 Ca mobil: counter-screen for TMEM16A inhibitors: effect on calcium mobilization; shares compounds with TMEM16A inh; TMEM16A/YFP HEK293, Fluo4 calcium mobilization; calcium response (% of ionomycin), % at 10 µM; 2,300 compounds, 2% hits; AID 652231;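 active = duplicate-averaged calcium signal over 20% of the ionomycin maximum, relative to buffer baseline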;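 note: each well's signal is peak minus trough fluorescence divided by its pre-addition baseline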
YFP-HEK293 quench: acts in parental YFP-HEK293 cells lacking TMEM16A, counter-screen. shares compounds with TMEM16A inh. AID 652233. iodide YFP quench, ionomycin. YFP ratio F(max-min)/F0 at 10 µM. 2,300 tested, under 10 active;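 active = yellow fluorescent protein signal ratio exceeding the buffer control mean by over 5 SD of those controls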;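 note: ratio is mean of duplicate wells from kinetic YFP trace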
ClC-1 rat inh: blocks the rat ClC-1 voltage-dependent chloride channel; AID 652236; CHO ClC-1-YFP, iodide influx fluorescence quench; iodide control reads 0, buffer control 100; 2,300 tested, under 10 active; shares compounds with TMEM16A inh; ratio percent, % at 10 µM;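 active = duplicate-mean ratio percent above the mean of iodide-only control wells, which defines zero, plus 5 of their SD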;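 note: higher percent means stronger block of ClC-1 iodide influx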
Target sequence (P35524 whole entry, looked up): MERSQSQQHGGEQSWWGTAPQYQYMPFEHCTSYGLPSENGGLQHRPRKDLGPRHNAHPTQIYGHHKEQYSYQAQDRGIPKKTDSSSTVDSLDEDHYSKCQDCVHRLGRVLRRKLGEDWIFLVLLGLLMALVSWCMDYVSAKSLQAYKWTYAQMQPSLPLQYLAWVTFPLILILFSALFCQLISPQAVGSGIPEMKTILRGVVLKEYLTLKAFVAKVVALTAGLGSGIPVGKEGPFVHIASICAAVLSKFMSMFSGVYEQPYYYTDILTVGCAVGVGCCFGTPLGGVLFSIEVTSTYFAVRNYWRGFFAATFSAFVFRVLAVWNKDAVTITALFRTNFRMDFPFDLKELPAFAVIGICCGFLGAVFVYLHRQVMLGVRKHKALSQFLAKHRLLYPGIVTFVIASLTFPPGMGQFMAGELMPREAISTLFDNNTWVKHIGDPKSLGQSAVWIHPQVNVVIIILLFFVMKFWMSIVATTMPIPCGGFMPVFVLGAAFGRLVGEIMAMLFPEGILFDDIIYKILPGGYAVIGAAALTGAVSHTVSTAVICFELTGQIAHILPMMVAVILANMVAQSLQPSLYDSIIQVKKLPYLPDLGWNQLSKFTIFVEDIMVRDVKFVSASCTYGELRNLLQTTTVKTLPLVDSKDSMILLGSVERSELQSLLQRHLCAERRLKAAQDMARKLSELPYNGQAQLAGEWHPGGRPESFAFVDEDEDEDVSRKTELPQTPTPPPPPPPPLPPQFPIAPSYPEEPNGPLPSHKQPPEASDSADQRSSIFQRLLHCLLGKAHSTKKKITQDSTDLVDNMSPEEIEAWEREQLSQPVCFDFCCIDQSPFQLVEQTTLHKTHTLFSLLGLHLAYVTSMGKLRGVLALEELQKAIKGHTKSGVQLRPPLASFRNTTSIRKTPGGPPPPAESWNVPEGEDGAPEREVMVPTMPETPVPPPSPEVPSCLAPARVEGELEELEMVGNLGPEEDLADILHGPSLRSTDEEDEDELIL
Each line names hits and unclear results; the compound was inactive in the other large screens (follow-up assays come after a bar, where shown). Hits are enriched below; roughly 3.9% of the tested compounds scored in any of these assays.

CSCc1ccc(C(=O)OCC(=O)NC2CCCC2)o1	none (no result: ANO1 activ, TMEM16A inh)
CCOC(=O)c1sc2c(c1C)c(=O)n(Cc1ccccc1)c(=O)n2CCN(C)C	none
COc1ccc(NC(=S)N2CCC(C(O)(c3ccccc3)c3ccccc3)CC2)cc1	none
Cc1cc(SCC(N)=O)nc(SCC(=O)c2ccccc2)n1	none
CCC(=O)N1N=C(c2ccc(NS(C)(=O)=O)cc2)CC1c1ccc(N(C)C)cc1 (stereo not given)	none
O=C(Nn1nnnc1Nc1ccccc1)C12CC3CC(CC(C3)C1)C2	TMEM16A inh 25 | TMEM16A reconf inactive | HEK293 Ca mobil inactive | YFP-HEK293 quench inactive | ClC-1 rat inh inactive
Cc1cc([N+](=O)[O-])nn1CC(=O)NCc1ccccc1	none
C=C1CC[C@@]23CC[C@]4(C)[C@@](OC2=O)([C@@H]3C1)[C@H]1O[C@H]1C1[C@@]2(C)CC[C@H](O)C(C)(C)C2CC[C@]14C (stereo not given in full)	none (no result: TAAR1 ag, TAAR1 antagonist)
CCOCCCNc1nc2c(C)cccn2c(=O)c1/C=C1\SC(=S)N(CC(C)C)C1=O	CRFBP-R2 agonist 169.6 | TMEM16A reconf inactive | HEK293 Ca mobil inactive | YFP-HEK293 quench inactive | ClC-1 rat inh inactive
O=C(NCc1cccc(Cl)c1)c1cccc(OC2CCN(C(=O)C3CC3)CC2)c1	TMEM16A inh 100 | TMEM16A reconf inactive | HEK293 Ca mobil inactive | YFP-HEK293 quench inactive | ClC-1 rat inh inactive
CCOC(=O)C1=C(C)NC(C)=C(C(=O)OC)C1c1ccco1 (stereo not given)	none
COC(=O)[C@]1(C)N[C@H](CN(C)S(=O)(=O)c2ccc(C)cc2)[C@@H]2C(=O)N(Cc3ccccc3)C(=O)[C@@H]21	none (no result: ANO1 activ, TMEM16A inh)
CCOC(=O)c1cc(NC(=O)Nc2ccc(OC)c(OC)c2)c(C)nc1C	TMEM16A inh 100 | TMEM16A reconf inactive | HEK293 Ca mobil inactive | YFP-HEK293 quench inactive | ClC-1 rat inh inactive
O=S(=O)(Nc1nc2ccccc2s1)c1ccc(Cl)s1	CRFR2-BP antag 58.4, TMEM16A inh 100 | TMEM16A reconf 30.5% | HEK293 Ca mobil inactive | YFP-HEK293 quench inactive | ClC-1 rat inh inactive
Cc1cccc(OCC(=O)Nc2nc3ccc([N+](=O)[O-])cc3s2)c1	TMEM16A inh 25 | TMEM16A reconf inactive | HEK293 Ca mobil inactive | YFP-HEK293 quench inactive | ClC-1 rat inh inactive
COc1cc(/C=C2\C(=N)N3N=C(S(C)(=O)=O)SC3=NC2=O)ccc1OCCOc1ccc(C)cc1	CRFR2-BP antag 72.3, TMEM16A inh 25 | TMEM16A reconf inactive | HEK293 Ca mobil inactive | YFP-HEK293 quench inactive | ClC-1 rat inh inactive
COC(=O)c1sc(NC(=S)NC(=O)c2ccc(F)cc2)nc1C	none (no result: ANO1 activ, CRFR2-BP antag, CRFBP-R2 agonist)
CC1CC(C)CN(c2cc(=O)n(Cc3ccc(F)cc3)c(=O)[nH]2)C1 (stereo not given)	TMEM16A inh 100 | TMEM16A reconf inactive | HEK293 Ca mobil inactive | YFP-HEK293 quench inactive | ClC-1 rat inh inactive
CN=C(Nc1ccc(Br)cc1)SC1CC(=O)N(c2ccc(OC)cc2)C1=O (stereo not given)	none
Cc1ccccc1OCC(=O)Nc1ccc(C)c(S(=O)(=O)N2CCCCCC2)c1	TAAR1 antagonist 49, TMEM16A inh 25 | TMEM16A reconf inactive | HEK293 Ca mobil inactive | YFP-HEK293 quench inactive | ClC-1 rat inh inactive
CC(=O)N(Cc1ccccc1)c1ncc2c(n1)c(=O)c(C#N)c1ccccn12	TMEM16A inh 25 | TMEM16A reconf inactive | HEK293 Ca mobil inactive | YFP-HEK293 quench inactive | ClC-1 rat inh inactive
OCC[C@@H]1C[C@H](O)[C@@H](O)[C@]2(CCc3ccccc3O2)O1	TMEM16A inh 25 | TMEM16A reconf inactive | HEK293 Ca mobil inactive | YFP-HEK293 quench inactive | ClC-1 rat inh inactive
O=C(COC(=O)CCN=C1NS(=O)(=O)c2ccccc21)NNC(=O)c1ccccc1	none
C[C@H](NC(=O)c1ccccc1Cl)C(=O)OC(C(=O)Nc1cc(C(F)(F)F)ccc1Cl)c1ccccc1 (stereo not given in full)	TMEM16A inh 25 | TMEM16A reconf inactive | HEK293 Ca mobil inactive | YFP-HEK293 quench inactive | ClC-1 rat inh inactive
COC(=O)[C@]1(C)N[C@H](CN(C)C(=O)NC(C)C)[C@@H]2C(=O)N(C)C(=O)[C@@H]21	none (no result: TMEM16A inh)
COc1cc(-c2cc(C(=O)Nc3ccccc3N3CCOCC3)c3ccccc3n2)cc(OC)c1OC	none
N#CCC(=O)Nc1ccc(C(=O)OCC(=O)NNC(=O)c2ccc(Cl)cc2)cc1	none
CSCC[C@H](N)C(=O)N1CCC(C(=O)N[C@H](C(=O)NCc2ccccc2F)C(C)C)CC1	none
CC(C)Cn1c(-c2ccco2)n[nH]c1=S	TMEM16A inh 25
COc1ccccc1N1CCN(C(=O)CSc2nnc3n2C(C)(C)Cc2ccccc2-3)CC1	TMEM16A inh 25 | TMEM16A reconf inactive | HEK293 Ca mobil inactive | YFP-HEK293 quench inactive | ClC-1 rat inh inactive
N#C/C(=C\c1ccc(O)c(O)c1)S(=O)(=O)c1ccccc1	none | TMEM16A reconf 41% | HEK293 Ca mobil inactive | YFP-HEK293 quench inactive | ClC-1 rat inh inactive
COc1ccccc1C(=O)NCC(c1cccs1)N1CCc2ccccc21 (stereo not given)	TMEM16A inh 25 | TMEM16A reconf inactive | HEK293 Ca mobil inactive | YFP-HEK293 quench inactive | ClC-1 rat inh inactive
O=S(=O)(Nc1nc2ccccc2s1)c1cc(F)ccc1F	none
CC[C@H](C)[C@@H]1NC(=O)c2cc([N+](=O)[O-])cc(I)c2SC[C@@H](C(N)=O)NC(=O)[C@H](CCCCN)NC1=O	none (no result: ANO1 activ)
CC(=O)Oc1ccccc1C(=O)Nc1ccccc1	none
CCCOc1ccc(-c2nnn(CC(=O)c3ccc4c(c3)OCCO4)n2)cc1	TMEM16A inh 100 | TMEM16A reconf 17.0% | HEK293 Ca mobil inactive | YFP-HEK293 quench inactive | ClC-1 rat inh inactive
